Experiments:
Format in all cases: functional, cell-based
SK-MEL-2 [1] = assay: Concentration required for inhibiting proliferation of human melanoma tumor cell line SK-MEL-2 after 72 hr of incubation was determined; settings: SK-MEL-2, 72 h
In short: (§1)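 SRB assay. Cells were passaged with trypsin-EDTA, seeded at 1–2 · 10^4 cells/well and grown for 24 h. Compounds dissolved in culture medium were added in triplicate and incubated 48 h at 37 C, 5% CO2. Cells were fixed with 10% cold TCA, stained with 0.4% SRB in 1% acetic acid, and the dye was solubilized in 10 mM Tris base (pH 10.5). Absorbance was read at 520 nm. IC50 is the concentration giving 50% inhibition.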

HCT-15 = assay: Concentration required for inhibiting proliferation of human colon tumor cell line HCT-15 after 72 hr of incubation was determined; settings: HCT-15, 72 h; in short: as §1
SK-OV-3 = assay: Concentration required for inhibiting proliferation of human ovarian tumor cell line SK-OV-3 after 72 hr of incubation was determined; settings: SK-OV-3, 72 h; in short: as §1
A549 = assay: Concentration required for inhibiting proliferation of human lung tumor cell line A549 after 72 hr of incubation was determined; settings: A549, 72 h; in short: as §1
XF498 [2] = assay: Concentration required for inhibiting proliferation of human brain tumor cell line XF 498 after 72 hr of incubation was determined; settings: XF498, 72 h; in short: as §1
XF498 [3] = assay: Concentration required for inhibiting proliferation of human brain tumor cell line XF 498 by 50% after 72 hr of incubation was determined; settings: XF498, 72 h; in short: as §1
SK-MEL-2 [4] = assay: Concentration required for inhibiting proliferation of human melanoma tumor cell line SK-MEL-2 by 50% after 72 hr of incubation was determined; settings: SK-MEL-2, 72 h; in short: as §1

Row | SMILES | IC50 (SK-MEL-2 [1]) [µM] | IC50 (HCT-15) [µM] | IC50 (SK-OV-3) [µM] | IC50 (A549) [µM] | IC50 (XF498 [2]) [µM] | IC50 (XF498 [3]) [µM] | IC50 (SK-MEL-2 [4]) [µM]
1 | CCCC1(CCc2ccccc2)CC(=O)C(C2CC(c3ccc(-c4ccc(Br)cc4)cc3)Cc3ccccc32)=C(O)O1 (stereo not given) | > 10 | > 10 | > 10 | > 10 | > 10 |  | 
2 | COc1ccc(C2Cc3ccccc3C(C3=C(O)OC(C)(c4ccccc4)CC3=O)C2)cc1 (stereo not given) | > 10 | > 10 | > 10 | > 10 | > 10 |  | 
3 | CC1(c2ccccc2)CC(=O)C(C2CC(c3ccc(-c4ccc(Br)cc4)cc3)Cc3ccccc32)=C(O)O1 (stereo not given) | 2.05 | 1.31 | 1.8 | 1.83 | 1.36 |  | 
4 | CC1(c2ccccc2)CC(=O)C(C(CC(=O)c2ccc(-c3ccc(Br)cc3)cc2)c2ccccc2)=C(O)O1 (stereo not given) | 8.54 | 8.59 | 5.69 | 9.18 | 6.73 |  | 
5 | CCC1(c2ccccc2)CC(=O)C(C2CC(c3ccc(OCc4ccc(C(F)(F)F)cc4)cc3)Cc3ccccc32)=C(O)O1 (stereo not given) | > 10 | > 10 | > 10 | > 10 | > 10 |  | 
6 | CCCC1(c2ccccc2)CC(=O)C(C(CC(=O)c2ccc(-c3ccc(Br)cc3)cc2)c2ccccc2)=C(O)O1 (stereo not given) | > 10 | > 10 | > 10 | > 10 | > 10 |  | 
7 | CCC1(c2ccccc2)CC(=O)C(C2CC(c3ccc(-c4ccc(Br)cc4)cc3)Cc3ccccc32)=C(O)O1 (stereo not given) | > 10 | > 10 | > 10 | > 10 | > 10 |  | 
8 | COc1cc([C@@H]2c3cc4c(cc3[C@@H](O[C@@H]3O[C@@H]5CO[C@@H](C)O[C@H]5[C@H](O)[C@H]3O)[C@H]3COC(=O)[C@H]23)OCO4)cc(OC)c1O [ETOPOSIDE] |  | 1.45 | 3.46 | 1.06 |  | 3.14 | 4.13
9 | CCC1(c2ccccc2)CC(=O)C(C(CC(=O)c2ccc(-c3ccc(Br)cc3)cc2)c2ccccc2)=C(O)O1 (stereo not given) | 8.51 | 6.71 | 5.74 | 8.13 | 6.59 |  | 
10 | CCC1(c2ccccc2)CC(=O)C(C2CC(c3ccc(OC)cc3)Cc3ccccc32)=C(O)O1 (stereo not given) | > 10 | > 10 | > 10 | > 10 | > 10 |  | 
